Experiments:
Settings in all cases: stereoisomer not certain
OR10J5 (Homo sapiens) = target: T1, OR10J5 (Homo sapiens) (UniProt Q8NHC4)
T1 sequence (whole entry): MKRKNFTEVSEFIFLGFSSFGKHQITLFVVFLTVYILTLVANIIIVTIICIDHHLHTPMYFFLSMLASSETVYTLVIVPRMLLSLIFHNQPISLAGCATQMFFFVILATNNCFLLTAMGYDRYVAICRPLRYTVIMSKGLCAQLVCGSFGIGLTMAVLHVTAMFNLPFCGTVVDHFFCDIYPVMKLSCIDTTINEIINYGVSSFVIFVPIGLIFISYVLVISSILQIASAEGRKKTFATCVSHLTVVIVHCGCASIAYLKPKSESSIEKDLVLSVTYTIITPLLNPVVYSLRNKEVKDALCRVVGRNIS
Outline: (§1)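 Each entry records the cell line, G-protein, co-transfected protein and tags used. Methods varied with the source, often transient luciferase assays in mammalian cell lines. A receptor–molecule pair is called responsive (active) if the original authors judged its signal statistically different from baseline and non-responsive (inactive) otherwise.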

OR10G2 (Homo sapiens) = target: T2, OR10G2 (Homo sapiens) (UniProt Q8NGC3)
T2 sequence (whole entry): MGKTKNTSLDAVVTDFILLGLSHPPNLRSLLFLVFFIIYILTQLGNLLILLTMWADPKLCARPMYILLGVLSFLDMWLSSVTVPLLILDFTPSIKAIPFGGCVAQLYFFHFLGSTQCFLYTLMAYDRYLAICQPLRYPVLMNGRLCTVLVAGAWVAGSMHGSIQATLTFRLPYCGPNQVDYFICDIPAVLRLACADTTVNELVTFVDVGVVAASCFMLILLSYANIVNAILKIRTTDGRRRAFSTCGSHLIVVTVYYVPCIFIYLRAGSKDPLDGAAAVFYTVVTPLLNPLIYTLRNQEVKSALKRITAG
Outline: as §1

OR10G3 (Homo sapiens) = target: T3, OR10G3 (Homo sapiens) (UniProt Q8NGC4)
T3 sequence (whole entry): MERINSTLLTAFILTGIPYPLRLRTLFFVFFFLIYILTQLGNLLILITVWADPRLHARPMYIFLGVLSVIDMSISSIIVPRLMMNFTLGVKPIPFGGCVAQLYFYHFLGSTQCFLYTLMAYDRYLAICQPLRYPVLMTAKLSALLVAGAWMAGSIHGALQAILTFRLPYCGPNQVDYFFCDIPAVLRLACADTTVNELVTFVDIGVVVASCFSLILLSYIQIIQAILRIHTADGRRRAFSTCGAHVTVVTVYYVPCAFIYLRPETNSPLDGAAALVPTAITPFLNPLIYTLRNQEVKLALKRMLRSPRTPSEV
Outline: as §1

OR10G4 (Homo sapiens) = target: T4, OR10G4 (Homo sapiens) (UniProt Q8NGN3)
T4 sequence (whole entry): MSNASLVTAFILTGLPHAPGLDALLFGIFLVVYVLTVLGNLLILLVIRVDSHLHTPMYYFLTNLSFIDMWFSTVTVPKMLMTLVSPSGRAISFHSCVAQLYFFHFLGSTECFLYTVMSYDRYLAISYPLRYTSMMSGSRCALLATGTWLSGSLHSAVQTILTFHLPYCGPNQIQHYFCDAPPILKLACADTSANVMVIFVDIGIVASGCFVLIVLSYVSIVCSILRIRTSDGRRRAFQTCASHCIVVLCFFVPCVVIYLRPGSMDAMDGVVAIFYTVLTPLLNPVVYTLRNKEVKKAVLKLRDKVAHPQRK
Outline: as §1

OR10G6 (Homo sapiens) = target: T5, OR10G6 (Homo sapiens) (UniProt Q8NH81)
T5 sequence (whole entry): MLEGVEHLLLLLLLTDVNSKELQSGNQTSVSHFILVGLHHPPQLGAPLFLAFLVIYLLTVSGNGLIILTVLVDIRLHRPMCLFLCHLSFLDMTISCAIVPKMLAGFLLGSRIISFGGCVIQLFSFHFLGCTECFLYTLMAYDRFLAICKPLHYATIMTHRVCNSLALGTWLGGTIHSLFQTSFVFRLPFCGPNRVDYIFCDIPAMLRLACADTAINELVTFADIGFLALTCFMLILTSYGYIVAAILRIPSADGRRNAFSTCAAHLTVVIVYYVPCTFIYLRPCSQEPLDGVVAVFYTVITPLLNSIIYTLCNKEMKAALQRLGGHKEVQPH
Outline: as §1

OR10G7 (Homo sapiens) = target: T6, OR10G7 (Homo sapiens) (UniProt Q8NGN6)
T6 sequence (whole entry): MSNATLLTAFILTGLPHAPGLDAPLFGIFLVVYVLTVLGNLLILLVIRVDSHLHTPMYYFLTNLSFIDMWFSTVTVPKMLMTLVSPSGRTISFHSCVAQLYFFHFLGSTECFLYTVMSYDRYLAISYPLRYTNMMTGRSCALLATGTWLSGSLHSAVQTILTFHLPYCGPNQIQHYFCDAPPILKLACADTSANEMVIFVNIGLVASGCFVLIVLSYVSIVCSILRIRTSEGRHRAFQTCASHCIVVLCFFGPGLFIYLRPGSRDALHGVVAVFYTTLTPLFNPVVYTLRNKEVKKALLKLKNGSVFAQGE
Outline: as §1

OR10G8 (Homo sapiens) = target: T7, OR10G8 (Homo sapiens) (UniProt Q8NGN5)
T7 sequence (whole entry): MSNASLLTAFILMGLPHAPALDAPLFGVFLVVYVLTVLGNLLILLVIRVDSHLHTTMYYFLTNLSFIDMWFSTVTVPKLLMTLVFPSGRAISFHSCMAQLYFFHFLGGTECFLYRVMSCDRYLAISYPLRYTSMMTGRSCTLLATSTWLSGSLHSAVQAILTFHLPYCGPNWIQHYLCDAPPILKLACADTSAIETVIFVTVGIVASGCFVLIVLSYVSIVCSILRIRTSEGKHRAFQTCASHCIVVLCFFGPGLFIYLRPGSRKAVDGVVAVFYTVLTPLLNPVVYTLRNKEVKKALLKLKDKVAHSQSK
Outline: as §1

OR10G9 (Homo sapiens) = target: T8, OR10G9 (Homo sapiens) (UniProt Q8NGN4)
T8 sequence (whole entry): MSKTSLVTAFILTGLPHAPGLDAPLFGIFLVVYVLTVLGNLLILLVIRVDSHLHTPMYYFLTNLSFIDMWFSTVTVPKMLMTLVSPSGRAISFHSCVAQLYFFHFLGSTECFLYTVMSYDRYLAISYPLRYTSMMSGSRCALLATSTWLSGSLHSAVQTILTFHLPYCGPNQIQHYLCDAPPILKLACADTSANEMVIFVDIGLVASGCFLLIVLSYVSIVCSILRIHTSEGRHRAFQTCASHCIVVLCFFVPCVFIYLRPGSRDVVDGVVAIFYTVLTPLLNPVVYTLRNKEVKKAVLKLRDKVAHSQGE
Outline: as §1

OR10H1 (Homo sapiens) = target: T9, OR10H1 (Homo sapiens) (UniProt Q9Y4A9)
T9 sequence (whole entry): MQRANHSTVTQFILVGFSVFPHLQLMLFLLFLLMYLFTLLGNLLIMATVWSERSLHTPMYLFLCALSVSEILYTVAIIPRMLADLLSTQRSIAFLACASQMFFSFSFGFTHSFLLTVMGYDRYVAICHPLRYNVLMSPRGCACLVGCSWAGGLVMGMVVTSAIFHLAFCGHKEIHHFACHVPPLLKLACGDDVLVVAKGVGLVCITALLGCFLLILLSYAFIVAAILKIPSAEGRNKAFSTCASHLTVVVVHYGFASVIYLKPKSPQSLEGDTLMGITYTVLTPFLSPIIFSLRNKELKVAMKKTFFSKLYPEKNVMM
Outline: as §1

OR10H2 (Homo sapiens) = target: T10, OR10H2 (Homo sapiens) (UniProt O60403)
T10 sequence (whole entry): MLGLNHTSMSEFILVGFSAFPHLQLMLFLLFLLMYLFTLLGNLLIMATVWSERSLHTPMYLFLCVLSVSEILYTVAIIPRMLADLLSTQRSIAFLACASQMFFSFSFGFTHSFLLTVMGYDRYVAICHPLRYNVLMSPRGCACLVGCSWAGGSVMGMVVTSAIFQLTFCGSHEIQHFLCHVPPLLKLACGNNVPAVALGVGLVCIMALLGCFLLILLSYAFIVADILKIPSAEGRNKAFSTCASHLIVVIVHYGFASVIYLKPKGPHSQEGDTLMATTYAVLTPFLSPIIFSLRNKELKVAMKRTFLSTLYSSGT
Outline: as §1

OR10H3 (Homo sapiens) = target: T11, OR10H3 (Homo sapiens) (UniProt O60404)
T11 sequence (whole entry): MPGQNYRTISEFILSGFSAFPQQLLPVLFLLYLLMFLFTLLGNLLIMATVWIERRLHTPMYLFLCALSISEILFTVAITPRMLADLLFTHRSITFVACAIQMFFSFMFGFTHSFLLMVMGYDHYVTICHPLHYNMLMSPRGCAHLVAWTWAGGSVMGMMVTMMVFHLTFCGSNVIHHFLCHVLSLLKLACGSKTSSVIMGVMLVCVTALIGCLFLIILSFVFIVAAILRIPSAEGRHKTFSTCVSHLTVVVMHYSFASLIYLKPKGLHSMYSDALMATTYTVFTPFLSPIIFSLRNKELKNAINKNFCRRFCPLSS
Outline: as §1

OR10H4 (Homo sapiens) = target: T12, OR10H4 (Homo sapiens) (UniProt Q8NGA5)
T12 sequence (whole entry): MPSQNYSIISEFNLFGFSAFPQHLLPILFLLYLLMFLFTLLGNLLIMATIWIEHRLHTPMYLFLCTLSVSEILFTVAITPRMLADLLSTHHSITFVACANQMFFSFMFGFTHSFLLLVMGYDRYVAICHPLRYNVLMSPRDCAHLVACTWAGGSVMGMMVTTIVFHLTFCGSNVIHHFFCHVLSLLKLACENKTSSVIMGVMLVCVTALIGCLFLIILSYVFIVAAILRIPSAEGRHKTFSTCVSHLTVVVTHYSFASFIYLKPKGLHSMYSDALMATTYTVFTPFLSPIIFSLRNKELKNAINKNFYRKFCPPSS
Outline: as §1

OR10H5 (Homo sapiens) = target: T13, OR10H5 (Homo sapiens) (UniProt Q8NGA6)
T13 sequence (whole entry): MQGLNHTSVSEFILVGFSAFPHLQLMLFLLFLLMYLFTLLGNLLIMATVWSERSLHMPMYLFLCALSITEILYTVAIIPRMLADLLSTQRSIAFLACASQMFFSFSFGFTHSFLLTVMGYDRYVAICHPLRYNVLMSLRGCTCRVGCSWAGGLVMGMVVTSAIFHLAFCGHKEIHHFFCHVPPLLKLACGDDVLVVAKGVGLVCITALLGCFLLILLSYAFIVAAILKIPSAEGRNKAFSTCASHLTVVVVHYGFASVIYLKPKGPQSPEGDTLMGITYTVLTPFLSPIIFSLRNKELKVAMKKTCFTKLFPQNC
Outline: as §1

OR10J1 (Homo sapiens) = target: T14, OR10J1 (Homo sapiens) (UniProt P30954)
T14 sequence (whole entry): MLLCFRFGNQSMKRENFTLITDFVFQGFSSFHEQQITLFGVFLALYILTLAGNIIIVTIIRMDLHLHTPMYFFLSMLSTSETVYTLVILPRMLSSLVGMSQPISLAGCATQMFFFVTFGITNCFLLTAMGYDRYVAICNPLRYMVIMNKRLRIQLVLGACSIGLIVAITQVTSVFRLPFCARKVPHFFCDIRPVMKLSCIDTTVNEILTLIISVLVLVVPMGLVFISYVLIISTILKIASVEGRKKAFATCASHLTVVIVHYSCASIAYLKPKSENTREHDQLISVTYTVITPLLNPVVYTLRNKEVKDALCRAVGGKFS
Outline: as §1

OR10J3 (Homo sapiens) = target: T15, OR10J3 (Homo sapiens) (UniProt Q5JRS4)
T15 sequence (whole entry): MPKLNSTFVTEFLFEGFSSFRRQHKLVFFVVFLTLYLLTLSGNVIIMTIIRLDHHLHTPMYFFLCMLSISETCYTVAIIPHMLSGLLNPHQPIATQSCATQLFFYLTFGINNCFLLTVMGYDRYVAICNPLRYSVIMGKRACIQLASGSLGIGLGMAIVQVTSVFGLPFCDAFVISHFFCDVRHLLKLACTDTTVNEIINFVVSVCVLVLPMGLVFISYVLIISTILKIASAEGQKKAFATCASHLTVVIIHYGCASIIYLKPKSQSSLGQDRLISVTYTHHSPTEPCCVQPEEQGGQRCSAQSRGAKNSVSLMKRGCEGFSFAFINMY
Outline: as §1

OR10K1 (Homo sapiens) = target: T16, OR10K1 (Homo sapiens) (UniProt Q8NGX5)
T16 sequence (whole entry): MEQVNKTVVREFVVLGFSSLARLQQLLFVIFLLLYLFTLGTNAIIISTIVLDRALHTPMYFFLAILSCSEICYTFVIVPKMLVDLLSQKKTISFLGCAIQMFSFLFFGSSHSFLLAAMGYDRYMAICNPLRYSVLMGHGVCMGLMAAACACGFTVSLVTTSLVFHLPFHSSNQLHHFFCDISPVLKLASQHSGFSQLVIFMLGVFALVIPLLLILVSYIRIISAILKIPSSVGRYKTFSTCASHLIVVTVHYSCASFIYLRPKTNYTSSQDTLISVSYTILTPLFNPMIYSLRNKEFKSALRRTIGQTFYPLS
Outline: as §1

OR10P1 (Homo sapiens) = target: T17, OR10P1 (Homo sapiens) (UniProt Q8NGE3)
T17 sequence (whole entry): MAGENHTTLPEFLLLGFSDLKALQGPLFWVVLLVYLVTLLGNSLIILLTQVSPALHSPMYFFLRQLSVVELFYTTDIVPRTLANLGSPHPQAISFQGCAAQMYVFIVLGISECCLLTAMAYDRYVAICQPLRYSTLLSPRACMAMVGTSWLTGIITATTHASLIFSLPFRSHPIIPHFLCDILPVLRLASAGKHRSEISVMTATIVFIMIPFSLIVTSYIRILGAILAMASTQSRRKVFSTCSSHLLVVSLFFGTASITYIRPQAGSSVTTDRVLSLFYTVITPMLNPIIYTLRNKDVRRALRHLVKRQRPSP
Outline: as §1

OR10Q1 (Homo sapiens) = target: T18, OR10Q1 (Homo sapiens) (UniProt Q8NGQ4)
T18 sequence (whole entry): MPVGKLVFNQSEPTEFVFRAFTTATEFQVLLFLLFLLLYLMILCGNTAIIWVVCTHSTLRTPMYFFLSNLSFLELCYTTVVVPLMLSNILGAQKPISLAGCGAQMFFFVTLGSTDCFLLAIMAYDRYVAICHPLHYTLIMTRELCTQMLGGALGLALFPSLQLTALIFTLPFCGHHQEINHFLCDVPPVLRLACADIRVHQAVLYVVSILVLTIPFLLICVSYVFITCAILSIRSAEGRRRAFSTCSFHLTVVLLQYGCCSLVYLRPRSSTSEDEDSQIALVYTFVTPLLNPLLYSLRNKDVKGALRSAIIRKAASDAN
Outline: as §1

Measured: odorant receptor agonist call

CCCCCOC(=O)CCCCC
inactive: OR10J5 (Homo sapiens)

CCCCCCO
inactive: OR10J5 (Homo sapiens)

CC1=C(O)C(=O)OC1C (stereo not given)
inactive: all assays above
